The nature of assay [1]: Calcium mobilization in saponin permeabilised SH-SY5Y neuroblastoma cells at a pH of 7.2. It counts as functional, cell-based. As to conditions: Homo sapiens. Put shortly: (§1)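 SH-SY5Y cells were preloaded with 45Ca2+ and permeabilized with saponin. Release from Ins(1,4,5)P3-sensitive stores was measured in cytosolic-like buffer at pH 6.8, 7.2 or 7.6, at 20–22 °C. Release was normalized to 100% using 30 μM Ins(1,4,5)P3 as an internal standard in each experiment. EC50 from curve fitting, mean ± sem, n = 4.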
(In general: Calcium flux is commonly read through the fluorescence of an indicator in the cells.)

A short description of assay [2]: Calcium mobilization in saponin permeabilised SH-SY5Y neuroblastoma cells at a pH of 7.6. The format is functional, cell-based. As to conditions: Homo sapiens. Put shortly: as §1
The target in assay [3] is T1, Type 1 InsP3 receptor isoform S2 (Sus scrofa, UniProt P79248). Description: Binding affinity against IP3 receptor in pig cerebellar membranes at a pH of 6.8 using [3H]Ins(1,4,5)P3 as the radioligand. The format is cell membranes, Cerebellum, Membrane. The essentials: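 [3H]Ins(1,4,5)P3 displacement using pig cerebellar P2 membranes, assayed at pH 6.8. Buffer: 25 mM Tris/maleate, 5 mM NaHCO3, 1 mM EDTA, 0.25 mM DTT. Increasing ligand concentrations were incubated with 1.5 nM radioligand and about 70 μg membrane protein for 30 min at 4 °C. Bound ligand was separated by centrifugation. Nonspecific binding was taken with 10 μM Ins(1,4,5)P3. IC50 from curve fitting, mean ± sem, n = 3.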
T1 sequence (P79248 whole entry, canonical isoform): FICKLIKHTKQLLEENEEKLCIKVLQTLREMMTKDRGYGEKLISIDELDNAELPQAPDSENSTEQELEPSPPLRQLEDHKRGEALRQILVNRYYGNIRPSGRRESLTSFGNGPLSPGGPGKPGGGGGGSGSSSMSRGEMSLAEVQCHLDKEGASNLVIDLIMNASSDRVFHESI

Assay [4] is described as follows: Calcium mobilization in saponin permeabilised SH-SY5Y neuroblastoma cells at a pH of 6.8. The format is functional, cell-based. As to conditions: Homo sapiens. Put shortly:
as §1

Assay [5] addresses T1, Type 1 InsP3 receptor isoform S2. Description: Binding affinity against IP3 receptor in pig cerebellar membranes at a pH of 7.6 using [3H]Ins(1,4,5)P3 as the radioligand. It counts as cell membranes, Cerebellum, Membrane. Put shortly: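 [3H]Ins(1,4,5)P3 displacement using pig cerebellar P2 membranes, assayed at pH 7.6. Buffer: 25 mM Tris/maleate, 5 mM NaHCO3, 1 mM EDTA, 0.25 mM DTT. Increasing ligand concentrations were incubated with 1.5 nM radioligand and about 50 μg membrane protein for 30 min at 4 °C. Bound ligand was separated by centrifugation. Nonspecific binding was taken with 10 μM Ins(1,4,5)P3. IC50 from curve fitting, mean ± sem, n = 3.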

We go through three compounds from ChEMBL document CHEMBL1127677, “The novel Ins(1,4,5)P3 analogue 3-amino-3-deoxy-Ins(1,4,5)P3: a pH-dependent Ins(1,4,5)P3 receptor partial agonist in SH-SY5Y neuroblastoma cells” (J Med Chem, 1994).

For the compound `OC1C(O)C(OP(O)(O)=S)C(OP(O)(O)=S)C(O)C1OP(O)(O)=S` (stereo unspecified), the EC50 (as a rule, the concentration needed to bring the measured effect to its halfway point) in assay [1] was determined as 52 nM; in assay [2] it was 107 nM; in assay [4] it was 255 nM. Further, the IC50 – broadly, the point on the concentration scale where inhibition reaches its midpoint – in assay [3] was found to be 78 nM; in assay [5], 61 nM.
On to `NC1C(O)C(OP(=O)(O)O)C(O)C(OP(=O)(O)O)C1OP(=O)(O)O` (stereo unspecified), for which the EC50 in assay [1] stood at 1070 nM; in assay [2], 1490 nM; in assay [4] it was 3680 nM. For the same compound, the IC50 in assay [3] is 9110 nM; in assay [5], 5650 nM.
Take `OC1C(OP(O)(O)=S)C(O)C(OP(O)(O)=S)C(OP(O)(O)=S)C1OP(O)(O)=S` (stereo unspecified): the EC50 in assay [4] was 5320 nM.
